Yeast eIF2B: eIF2B (yeast) activity modulation. S. cerevisiae eIF2B-epsilon R284H, GCN4-lacZ luminescence. inhibition, % at 25 µM (by protocol). hit rate 0.91% among 27,000;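 active = mutant luminescence inhibited past about 50% while wild type luminescence and mutant growth stay under set limits, limit read from the data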
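material = yeast eIF2B-epsilon R284H mutant carrying GCN4–beta-galactosidase fusion | schedule = 16 h growth with compound at 30 °C, 90 min Beta-Glo step | measured by = luminescence and A595 | compound dosing = one concentration, 25 µM, 0.25% DMSO | read-out basis = % inhibition of reporter signal and growth versus controls | buffer or medium = YPD medium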
Yeast tox: Compounds toxic to wild-type S. cerevisiae growth; A595 turbidity, 16 h; growth inhibition, % at 25 µM (by protocol); hit rate 0.3% among 30,000; AID 685;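 active = mutant and wild-type yeast strains alike exhibit over 30% growth inhibition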
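Schedule: 16 h growth with compound, 30 °C. System: yeast, wild-type or eIF2Bepsilon-R284H mutant. Doses: one dose, 25 µM compound[…]. Buffer or medium: YPD. Signal: turbidity measured as absorbance at 595 nm. Read-out basis: growth inhibition (%) versus cell controls and blanks.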
Numbers stand for hits; – = inactive; · = not tested or not shown. Sampled rows, rich in hits. Any-hit rate of the full collection: about 1.1%.

SMILES | Yeast eIF2B | Yeast tox
COc1ccc(CNc2cc(C)nc3ncnn23)c(OC)c1 | – | –
Oc1ccc(Br)cc1-c1cc(-c2ccccc2)n[nH]1 | – | 80.0
Clc1ccc2c(c1)C(N1CCNCC1)Cc1ccccc1S2 (configuration not stated) | – | 86
Cc1cc(S(=O)(=O)NC(C)C)ccc1OCC(=O)N1CCOCC1 | – | –
CCSc1nnc(NC(=O)c2csc3c2CCCC3)s1 | – | ·
CSc1ccccc1C(=O)NCC1CCCO1 (configuration not stated) | · | –
O=C1CNC(=O)N1Cc1ccc(Br)cc1 | 51 | –
CCOc1cc(S(=O)(=O)N2CCCCC2)ccc1F | – | –
COc1ccc(CNC(=O)CSc2ncnc3nc[nH]c23)cc1 | – | –
COC(=O)C(NC(=O)c1ccco1)(Nc1nc(C)cs1)C(F)(F)F (configuration not stated) | 52 | –
CC(=O)c1cccc(-n2nnnc2SCC(=O)Nc2ccccc2N2CCCCC2)c1 | – | –
CCOC(=O)N1CCN(c2nc(N(c3ccccc3)c3ccccc3)nc(-n3ccnc3)n2)CC1 | – | 48
COC(=O)CSc1nc(-c2cccs2)ccc1C#N | – | ·
CC(O)/C=C/c1ccc2ccccc2n1 (configuration not stated) | – | 31
CSc1nnc(-c2ccccc2)o1 | – | –
Cc1cc(C)n(C(=O)c2ccc(NC(=O)CC(C)C)cc2)n1 | 50 | –
CC(=O)c1cccc(-n2nnnc2SCC(=O)Nc2cccc(NC(=O)c3ccco3)c2)c1 | 61.4 | –
N/C(Cc1ccc([N+](=O)[O-])cc1)=N\OC(=O)c1ccc2ccccc2c1 | – | 63.9
COc1ccc(S(=O)(=O)N2CCCCC2C(=O)O)cc1 (configuration not stated) | – | –
Cc1c(Cl)cccc1NC(=O)COc1ccc(S(=O)(=O)N2CCOCC2)cc1 | · | –
CCC(C)N(C(=O)COC(=O)c1[nH]c(C)c(C(C)=O)c1C)C1CCS(=O)(=O)C1 (configuration not stated) | 54.5 | –
CC(C)[C@H](N)c1nnc(SC/C=C/c2ccccc2)o1 | · | –
Cc1c(NC(=O)Nc2ccc(Cl)c(Cl)c2)c(=O)n(-c2ccccc2)n1C | – | –
CCC(C)(C)n1nnnc1CN(Cc1cccs1)Cc1cc2cc(OC)ccc2[nH]c1=O | 64 | –
Clc1ccc(Cl)c(-c2ccc(/C=N/c3ncn[nH]3)o2)c1 | – | –
SMILES | Yeast eIF2B | Yeast tox
CCOC(=O)CN(C(=O)Cn1nnc(-c2ccc(OC)cc2)n1)C(C(=O)NC1CCCC1)c1ccc(F)cc1 (configuration not stated) | – | –
CCOc1ccc(C2C(C#N)=C(N)N3C(=C2C#N)Sc2ccccc23)cc1 (configuration not stated) | 54 | –
Cn1c(=O)c(=O)n(C)c2cc(S(=O)(=O)N3CCCCCC3)ccc21 | 57.6 | –
O=C(Cc1ccccc1)N(c1ccc(F)cc1)C1C=CS(=O)(=O)C1 (configuration not stated) | 56 | –
CCn1nc(C)c(NS(=O)(=O)c2ccccc2)c1C | – | –
CCCc1cc(=O)n2c([nH]c3ccccc32)c1C#N | · | –
Cc1ccc2nc3sc(C(=O)N4CCOCC4)c(N)c3cc2c1 | · | –
Cc1cc(/C=N/n2cnnc2)c(C)n1-c1ccc(OCc2ccc(Cl)cc2Cl)cc1 | – | 62
Cc1ccc(-c2cc(-c3cccc(F)c3)n[nH]2)c(O)c1 | · | 30.0
Cc1cc(=O)oc2cc(OCC(=O)N3CCCc4ccccc43)ccc12 | – | –
CCOC(=O)CSc1nnc2n(C3CCCCC3)c(=O)c3c4c(sc3n12)CCCC4 | – | –
COc1ccc(S(=O)(=O)N2CCCCC2C(=O)O)cc1OC (configuration not stated) | 50.1 | –
COc1ccc2cc3c(N)c(C(=O)N4CCCC4)sc3nc2c1 | 54 | –
CC(C)(C)C1=C(C#N)C(c2cc3c(cc2Br)OCO3)C(C#N)=C(N)O1 (configuration not stated) | – | –
CC1=C(C)/C(=N\OS(=O)(=O)c2ccccc2)C=CC1=O | – | 99.6
CC(C)NC(=O)CSc1nc2ccccc2c(=O)n1CCCOC(C)C | – | –
CCN1C2=C(C(=O)CCC2)C(c2ccc(O)cc2)C2=C1CCCC2=O | – | ·
C/C(=N\S(=O)(=O)c1ccc(C)cc1)N1CCN(S(=O)(=O)c2ccccc2)C1C(C)C (configuration not stated) | – | –
c1ccc2[nH]c(CSc3nc4ccccc4o3)nc2c1 | – | –
CCN(CC)c1nc2ccccc2nc1-n1nc(C)cc1C | – | –
CC1=CC(=O)C=C(C)C1=NOS(=O)(=O)c1ccccc1 | · | 77
O=C1CCCc2nc3nc4ccccc4n3cc21 | – | –
CCOC(=O)Cn1c(=O)c2c(nc3n2CCN3c2ccc(C)cc2)n(C)c1=O | – | –
Cc1csc(NC(=O)CSc2nc(C)cs2)n1 | – | –
Clc1ccc2nc(N3CCCCC3)[nH]c2c1 | – | –
SMILES | Yeast eIF2B | Yeast tox
CC1(C)CC(=O)C(Sc2nnc(-c3ccc(NS(C)(=O)=O)cc3)n2Cc2ccco2)C(=O)C1 | – | –
COc1ccc(-c2nnc3n2N=C(C)CS3)cc1OC | – | –
Cc1ccc(O)c(-c2cc(-c3ccccc3F)[nH]n2)c1 | · | –
CCCC1CC(C)(c2csc(Nc3ccc(OCC)cc3)n2)OC1=O (configuration not stated) | 54 | –
COc1ccc(NC(C)=O)cc1NC(=O)CCn1c(=O)sc2ccccc21 | – | –
Cc1ccc(OCCCC(=O)Nc2ccc(S(=O)(=O)Nc3cc(C)on3)cc2)cc1 | 53 | –
Cc1[nH]n(-c2ccc([N+](=O)[O-])cc2)c(=O)c1N=Nc1nc2ccccc2s1 | – | –
CCCC(CCC(=O)NC1CCCCC1)C(=O)O (configuration not stated) | 91.1 | –
Cn1nnnc1SCC(=O)N1CCc2ccccc2C1 | – | –
CC(C)CNC(=O)c1cc2nc(C3CC3)cc(C(F)(F)F)n2n1 | 57 | –
O=C(NCc1ccco1)c1ccccc1Nc1ccc(F)cc1 | – | –
Cc1cc(/C=N/n2cnnc2)c(C)n1-c1ccccc1 | · | –
O=c1c(C(c2nnnn2C2CCCCC2)N2CCCCC2)coc2ccc(Cl)cc12 (configuration not stated) | – | –
CC(Sc1ccc2ccccc2n1)C(=O)O (configuration not stated) | · | –
Cc1ccc(CNC(=O)CCS(=O)(=O)c2ccc(Br)s2)cc1 | – | –
Cc1ccc(-c2cc(C(=O)Nc3c(C)n(C)n(-c4ccccc4)c3=O)[nH]n2)c(O)c1 | · | –
CC(OC(=O)c1cc2sccc2n1C)C(=O)NCc1ccc2c(c1)OCO2 (configuration not stated) | – | –
CSc1nc2nc(-c3ccccc3)cc(C(F)(F)F)n2n1 | – | –
CCOC(=O)C1=C(C)NC(SCc2cc(=O)[nH][nH]2)=C(C#N)C1c1cccs1 (configuration not stated) | 56 | –
O=C(Cn1cnc2ccccc21)OCC(=O)N1CCc2ccccc2C1 | – | –
COc1ccc(N/C=C(\C#N)c2nc3ccccc3n2C)c(OC)c1 | 58 | –
CCCn1c(=O)[nH]c(=O)c2c1nc(-c1ccccc1)n2CCN1CCOCC1 | · | –
CC1CCN(C(=O)CCc2ccc(S(=O)(=O)NC(C)C)cc2)CC1 | – | –
Cc1cc(C)c(S(=O)(=O)N2CCC(C(=O)NCc3ccc(Cl)cc3Cl)CC2)c(C)c1 | · | 82
COc1cc2ccccc2cc1C(=O)Nc1cccnc1 | – | –
Cc1ccc(C(=O)C2COC(=O)C2)cc1 (configuration not stated) | – | –
